In publication PMC4479701 (mBio, 2015):
Converted amounts (≈) assume the structure as drawn. Like-named read-outs stand apart in the source and are kept apart here.

How the values were obtained:
Candida albicans = experiment: In vitro susceptibility testing; format: cell-based
Outline: (§1)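 Inoculum prepared per CLSI M27-A3. Plates incubated at 37°C with 5% CO2 for 24 to 96 h. MIC was the lowest concentration inhibiting 50% of growth versus the drug-free control. Minimum fungicidal concentration was also measured: serial dilutions from wells were plated on YPD agar, and MFC was the lowest concentration yielding three or fewer colonies (99% of inoculum killed).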

Candida glabrata = experiment: In vitro susceptibility testing; format: cell-based; settings: FTL strains (10)
Outline: as §1

Candida parapsilosis = experiment: In vitro susceptibility testing; format: cell-based
Outline: as §1

Aspergillus fumigatus = experiment: In vitro susceptibility testing; format: cell-based
Outline: as §1

Rhizopus oryzae = experiment: In vitro susceptibility testing; format: cell-based; settings: FTL strains (3)
Outline: as §1

Blastomyces dermatitis = experiment: In vitro susceptibility testing; format: cell-based; settings: FTL strains (10)
Outline: as §1

Histoplasma capsulatum = format: cell-based
Coccidioides spp. = format: cell-based
Paecilomyces variotii = experiment: In vitro susceptibility testing; format: cell-based; settings: QC FTL strains
Outline: as §1

Pneumocystis murina = experiment: In vitro testing against Pneumocystis, inhibition of ATP; format: cell-based; settings: read-out: IC50 (percentage inhibition of ATP)
[1] = system: C. albicans, Candida parapsilosis, Paecilomyces variotii; experiment: MIC, poor activity; format: cell-based
Outline: as §1

Candida spp. = experiment: In vitro susceptibility; format: cell-based; settings: most Candida spp. examined
Outline: as §1

C. neoformans [2] = experiment: Synergism assay; format: cell-based
C. neoformans cells [3] = experiment: In vitro passages, development of resistance; format: cell-based; settings: 15 days of in vitro passages (120 generations), 10^6 cells/ml; data not shown
[4] = system: GlcCer synthesis in C. neoformans; experiment: In vivo labeling with [3H]palmitate, TLC of GlcCer; format: cell-based; settings: [3H]palmitate labeling
[5] = system: Bone marrow-derived macrophages; format: cell-based
C. neoformans cells [6] = experiment: In vitro killing assay; format: cell-based
Outline: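 An overnight C. neoformans culture was washed in PBS and resuspended in HEPES-buffered YNB, pH 7.4. 2 × 10^4 cells were exposed to 1, 2 or 4 µg/ml test compound in 10 ml (0.4% DMSO final), at 37°C, 5% CO2, on a rotary shaker at 200 rpm. Aliquots taken at time points were diluted, plated on YPD, incubated 72 h at 30°C, and CFU counted.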

In vitro toxicity = format: cell-based, murine; settings: mouse, J774.16 macrophage cells
Outline: (§2)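 J774.16 murine macrophages were kept in DMEM with 10% FBS and 1% pen-strep, and used until passage eight. At passage 7, 10^5 cells/well were allowed to adhere for 14 h. Test compound was then added at 0.1 to 100 µg/ml, with drug-free wells as controls. Incubation at 37°C, 5% CO2.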

J774 cells = experiment: In vitro toxicity; format: cell-based, murine
Outline: as §2

C. neoformans [7] = experiment: Mouse model of cryptococcosis, intranasal infection; format: in vivo, mouse (CBA/J); settings: 1.2 mg/kg/day i.p.
Outline: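 Mice (10 per group) were infected by nasal inoculation of 20 µl containing 5 × 10^5 C. neoformans. Test compound was given i.p. at 1.2 mg/kg/day in 100 µl PBS with 0.4% DMSO, starting 2 h after inoculation. Survival followed up to 60 days. Organs of survivors were homogenized in 10 ml PBS, diluted serially 1:10, plated on YPD, and incubated at 30°C for 72 h for CFU.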

P. murina = experiment: Murine pneumocystosis, corticosteroid-immunosuppressed; format: in vivo, mouse (C3H/HeN)
Outline: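 Corticosteroid-immunosuppressed mice were infected with P. murina by cohousing with seed mice for 2 weeks. […] Treatment lasted 13 days. Lung homogenate slides were stained with Diff-Quik for trophic forms and cresyl echt violet for asci.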

C. albicans SC 5314 = experiment: Mouse model of invasive candidiasis; format: in vivo, mouse (CBA/J); settings: after 21 days of infection; 1.2 mg/kg/day i.p.; 8 mice per group
Outline: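 Female CBA/J mice, 8 weeks old (8 per group), were infected i.v. with 100 µl containing 10^5 C. albicans SC-5314. Test compound was given i.p. at 1.2 mg/kg/day in 100 µl PBS with 0.4% DMSO immediately after inoculation; untreated mice received vehicle. Survival was monitored. Organs of survivors were homogenized in 10 ml PBS, diluted tenfold, and plated on YPD at 30°C for 72 h for CFU.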

[8] = system: GlcCer synthesis in C. albicans cells; experiment: GlcCer synthesis in C. albicans; format: cell-based; settings: in vitro treatment; data not shown
C. neoformans [9] = experiment: NBD C6-ceramide staining; format: cell-based; settings: 4 µg/ml; microscopy and FACS
Outline: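 C. neoformans cells, untreated or treated with 4 µg/ml test compound, were fixed in 4% paraformaldehyde in PBS and washed. They were stained with NBD C6-ceramide for 16 h at 4°C, then incubated with 1% BSA at 4°C for 1 h to strip excess dye.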

C. albicans = experiment: Yeast-to-hypha differentiation; format: cell-based; settings: 4 µg/ml
Outline: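 C. albicans yeast and hyphal forms were counted after exposure to test compound and compared with drug-free controls. Twenty random fields, about 120 cells, were scored.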

[10] = system: S. cerevisiae RYO0622 strain; experiment: IC100 prescreening; format: cell-based, Saccharomyces cerevisiae; settings: solid SC medium, 2 days, 30°C
Outline: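 S. cerevisiae RYO0622 cells (20 µl at OD600 10−4) spotted on solid SC medium alone, with DMSO, or with test compound at 67, 133, 266, 533 and 1,066 µg/ml in a 48-well plate. Incubation 2 days at 30°C in the dark. IC100 taken as the concentration giving 100% growth inhibition.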

Cc1ccccc1C(=O)NN=Cc1ccc(O)c(Br)c1 [BHBM, N′-(3-bromo-4-hydroxybenzylidene)-2-methylbenzohydrazide]
MIC range (Candida albicans; FTL strains (3)): >32 µg/mL
MIC range (Candida albicans; MDPL strains (5)): >32 µg/mL
MIC range (Candida glabrata): 0.125−2 µg/ml
MIC range (Candida parapsilosis; MDPL strains (3)): >32 µg/mL
MIC range (Candida parapsilosis; QC FTL strains): >16 µg/mL
MIC range (Aspergillus fumigatus; FTL strains (3)): >16 µg/mL
MIC range (Aspergillus fumigatus; MDPL strain (1)): 8 µg/mL (≈ 24 µM)
MIC range (Rhizopus oryzae): 2 µg/mL (≈ 6 µM)
MIC range (Blastomyces dermatitis): 0.5−1 µg/ml
MIC range (Histoplasma capsulatum): 0.125−1 µg/ml
MIC range (Coccidioides spp.): 8 to 16 µg/mL
MIC range (Paecilomyces variotii): >16 µg/mL
IC50 (Pneumocystis murina; 24 h): 1.02 µg/mL (≈ 3.06 µM)
IC50 (Pneumocystis murina; 48 h): < 0.01 µg/mL
IC50 (Pneumocystis murina; 72 h): < 0.01 µg/mL
IC50 (Pneumocystis murina; 96 h): 2.02 µg/mL (≈ 6.06 µM)
MIC [1]: > 32 µg/mL
in vitro susceptibility (Candida spp.): resistant
interaction category (C. neoformans [2]; combined with caspofungin): additive (additive effect, FIC = 1)
interaction category (C. neoformans [2]; combined with fluconazole): highly synergistic
interaction category (C. neoformans [2]; combined with tunicamycin): synergistic (synergistic effect, FIC < 1)
development of resistance (C. neoformans cells [3]): did not develop resistance
synthesis of GlcCer [4]: significantly inhibited
mammalian GlcCer level [5]: did not significantly affect
incubation required to kill about 50% of the cells (C. neoformans cells [6]): at least 72 h
type of killing (C. neoformans cells [6]; time-kill assay, 37°C, 5% CO2, pH 7.4): concentration-dependent killing
EC50 at 48 h (In vitro toxicity): 50 µg/mL (≈ 150 µM)
EC50/MIC80 selectivity index (J774 cells; J774 EC50 versus MIC): 50
selectivity index (EC50/MIC ratio) (J774 cells; macrophage cell line): > 50
brain tissue burden (CFU) (C. neoformans [7]): eradication of fungal cells
lung tissue burden (CFU) (C. neoformans [7]): decrease of fungal load
mice surviving C. neoformans infection (C. neoformans [7]; up to 60 days, 10 mice per group): 90%
number of asci or nuclei in lung homogenates (P. murina; 13 days of treatment, versus vehicle-treated negative control): No significant differences
survival (P. murina; BHBM 3.2 mg/kg/day i.p., 13 days, versus untreated): survived significantly longer
mice still alive (C. albicans SC 5314): 62.5%
GlcCer synthesis [8]: inhibited GlcCer synthesis in a dose-dependent manner
NBD C6-ceramide staining (C. neoformans [9]): substantial accumulation
yeast-to-hypha differentiation (C. albicans): significantly reduced
100% inhibitory concentration (IC100) [10]: 133 µg/mL
